Experimental data published in the EternaBench riboswitch data.

Tested on: MS2 coat protein
Assay: apparent Kd, MS2 coat protein; higher = weaker binding; RNA-MaP array; FMN 200 µM where present
Outline: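 Designs were transcribed by stalled E. coli RNA polymerase on Illumina sequencing-chip clusters. They were titrated with SNAP-549-labelled MS2 coat protein from 0.7 or 1.5 nM, doubling to 3 µM, in 100 mM Tris-HCl pH 7.5, 80 mM KCl, 4 mM MgCl2, BSA, DTT, yeast tRNA and Tween-20, without and then with constant ligand. The apparent Kd is the median of filtered per-cluster fits after normalisation of green signal to red-channel RNA signal and control-cluster median Fmax.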

[1] = designed as: ON switch for flavin mononucleotide, no ligand
[2] = ligand present: flavin mononucleotide, designed as: ON switch for flavin mononucleotide
[3] = designed as: OFF switch for flavin mononucleotide, no ligand
[4] = ligand present: flavin mononucleotide, designed as: OFF switch for flavin mononucleotide

| Sequence | apparent Kd [1] [µM] | apparent Kd [2] [µM] | apparent Kd [3] [µM] | apparent Kd [4] [µM] |
| --- | --- | --- | --- | --- |
| AGUGUCAUCGAGAAGGACACGGACAUGAGGAUCACCCAUGUUCCAUGUUGUAGGAUAUCGAUGAUACAGCUACGUUUCGUAGCA | 0.00501 | 0.0045 | – | – |
| AGUGUCAUCGAGAAGGCCUCAACAUGAGGAUCACCCAUGUUGCAAAAUGGGAGGAUAUCGCGCGCAAAACUACGUUUCGUAGCA | 0.0305 | 0.0114 | – | – |
| AGUGUGAGGCAGGAUAUGCUAUAUGUUCGUAAUGCAGAAGGGUCUACAUGAGGAUCACCCAUGUGUGCGGUUGA | – | – | 0.183 | 0.523 |
| AGUUAAUAUCGAGGAUAUCCUCAUAUACAUGAGGAUCACCCAUGUAAACAUGGAGAAGGCGAUAUUAACAGCAUGUUACAUGCA | 0.377 | 0.0219 | – | – |
| AGUUAAUAUCGAGGAUAUGUCUAGACACAUGAGGAUCACCCAUGUAUGUGUAUAGAAGGCGAUAUUAACAGCAUGUUACAUGCA | 0.0403 | 0.0167 | – | – |
| AGUUAUUCAGGAUAUGGUGUGUUAUACAUGAGGAUCACCCAUGUAGAUCCUGGUUAGGCCUCAGAAGGGAAUGUUA | – | – | 0.19 | 0.19 |
| AGUUGGGUCACAGGAUAUGCGCCGGCAUGCGAAGCAGAAGGGUGACGAGGUUGGGAACAUGAGGAUCACCCAUGUAUCGCAUAA | 0.319 | 0.0365 | – | – |
| AGUUUGCGGCAGGAUAUCCAUCCGCGGUGUGGUGGAGAAGGGCUGACAUGAGGAUCACCCAUGUGCGUCCUGUA | – | – | 0.0232 | 0.0325 |
| AGUUUGUGAGGAUAUCCAAUAUAUGACAUGAGGAUCACCCAUGUUUCCACUCGUACCUCCGGAGAAGGCACUGCGA | – | – | 0.0215 | 0.0229 |
| AUAAAACAUGAGGAUCACCCAUGUCAGGAUAUACCAUUCCCAUGCCAGCAUUAAAAUGGUAGAAGGGACAUGGC | – | – | 0.0493 | 0.0272 |
| AUAAAGUGAGGAUAUGUAAAAAUAACGAAAGUUAUAAAUAAACAGAAGGCACAUGAGGAUCACCCAUGUCCAAU | – | – | 0.0268 | 0.0431 |
| AUAAAUAUAGCGAUAUGAUCGAGAGAUCAUGUCGCUAAUGUUAGAAGGACAUGAGGAUCACCCAUGUAGGAUAUGGGAGUAUGA | 0.197 | 0.086 | – | – |
| AUAAGCUCGUCAGGAUAUGCGACACUGUUUCUGCAGUGUGGUAUGAUCACAUGAGGAUCACCCAUGUAGAAGGGACGAGCUUAU | – | – | 0.00666 | 0.0139 |
| AUAAGUGAAAGCUAAAGAUUAGCCGAGGAUAUACAUGAGGAUCACCCAUGUAAGGGUCGCCUUCUGUAGAAGGCGGCGGUCUAG | – | – | 0.0405 | 0.0765 |
| AUAAUGUAAGGAUAUCAGUCGACUAGCUGCGGCUAGUCGACUGAGAAGGUACAUGAGGAUCACCCAUGUGUUCC | – | – | 0.133 | 0.868 |
| AUAAUGUGAGGAUAUCAGUCGUACAGCUUCGGCUGUACGACUGAGAAGGCACAUGAGGAUCACCCAUGUGGUCA | – | – | 0.499 | 0.0842 |
| AUAAUUUUAUAUAUCAUAUAAAUCAGAAGGCAUAACAUGAGGAUCACCCAUGUAUAUUAUUGUUAUGAGGAUAUGAUUUCGUUA | – | – | 0.00912 | 0.0425 |
| AUAAUUUUAUUUUUCUAUUUCAUCAGAAGGCAUUACAUGAGGAUCACCCAUGUUUUGGAUAGUAAUGAGGAUAUGAUAUGGUUA | – | – | 0.0102 | 0.0186 |
| AUACAUACAAAGUUACAUGAGGAUCACCCAUGUUUAUUGGGAAGAAGGGUAACAUUAUUAGAUGUAUAGGAUAUUUCACAAUUG | 0.537 | 0.275 | – | – |
| AUACAUGAGGAUCACCCAUGUAAUUAAUUAAUUAAUAAGAUCUAGGAUAUCAGCUCGAAUAGAGCUGAGAAGGAGAUCACAUGU | 0.023 | 0.0144 | – | – |
| AUACAUGAGGAUCACCCAUGUCGCAGGUUAAGGCCCAAACCGAGAAGGGAUUCGGUCAAGCCUAAUCAGGAUAUCGGUGGAGCC | 0.0934 | 0.0621 | – | – |
| AUACCUUAUGAGAAGGCGAUCAUGAAACAUGAUCGAGGAUAUCAUGUAAACAUGAGGAUCACCCAUGUAUGGGUAUUAUGGUAA | 0.0265 | 0.0091 | – | – |
| AUACCUUAUGAGAAGGCGGUCAUGAAACAUGAUCGAGGAUAUCAUGUAAACAUGAGGAUCACCCAUGUAUGGGUAUUAUGGUAC | 0.0382 | 0.0102 | – | – |
| AUACUCAUGUAAGGAUAUGCAGCCGAAACGGCUGCAGAAGGUACUAAAAUACAUGAGGAUCACCCAUGUCUUUUUAAUUUAGAC | 0.258 | 0.255 | – | – |
| AUACUCAUGUAAGGAUAUGCAGCCGAAACGGCUGCAGAAGGUACUAUAAUACAUGAGGAUCACCCAUGUCAAAAUAAAAUAGUC | 0.0635 | 0.0229 | – | – |
| AUAGCAUACCGAGGAUAUUCAUAUAAUAAAUAAACAUGAGGAUCACCCAUGUGGCGAAAGCCUAGGGAGAAGGCGGAAUGCUAU | 0.204 | 0.0241 | – | – |
| AUAUCAUACCAAGGAUAUUUAGGAUUUGUGUAGACAUGAGGAUCACCCAUGUGGCGUUAGUCACGGGAGAAGGUGGUAUGAUAU | 0.622 | 0.105 | – | – |
| AUAUCCUAGAUAGGAUAUACUGAGGUUGAAUGGGUAGAAGGAUCGUUAGGGAAGACUACAUGAGGAUCACCCAUGUUGUGUAUU | 0.218 | 0.182 | – | – |

| Sequence | apparent Kd [1] [µM] | apparent Kd [2] [µM] | apparent Kd [3] [µM] | apparent Kd [4] [µM] |
| --- | --- | --- | --- | --- |
| AUAUCCUAGAUAGGAUAUACUGAGGUUGAAUGGGUAGAAGGAUCGUUAGGGUAGACUACAUGAGGAUCACCCAUGUUGUUUAUU | 0.0431 | 0.0401 | – | – |
| AUAUCUCUGUAAGGAUAUAGAUGGUAUACGCCUCCGACAUGAGGAUCACCCAUGUUAUAUUUUGUCUAGAAGGUACAGUGUCGG | 0.656 | 0.292 | – | – |
| AUAUGAUAGAUAGGAUAUACAUUGGAUUUAUAAGUAGAAGGAUCAAGUGGGAAUUAUACAUGAGGAUCACCCAUGUUUUUGGAU | 0.0639 | 0.0439 | – | – |
| AUAUGAUAGAUAGGAUAUACUGAGGUUGAAUGGGUAGAAGGAUCGAUAGGGAAGAAUACAUGAGGAUCACCCAUGUUGUGGAUU | 0.0769 | 0.0578 | – | – |
| AUAUUAAUAGUAAGGAUAUGCGUGUAUGUAGUUAUGCAGAAGGUACAUGAGGAUCACCCAUGUAUUAAUGUGUA | – | – | 0.0142 | 0.0154 |
| AUAUUUAUUUAGAAGGACAUGAGGAUCACCCAUGUCGCUGGGCCCGGGAAACCGGGCCCGGCCAUGUAGGAUAUAGAUAGAUAU | – | – | 0.00853 | 0.00917 |
| AUCAAUCAUGUAGGAUAUGCGUGGCGAAGCUAUGCAGAAGGACAUGAGGAUCACCCAUGUCUUUCUGUCUGCGUACGGACAGGA | – | – | 0.0194 | 0.0729 |
| AUCAGCUCCUCAGGAUAUACGUCACUGCGUCAGCAGUGUGGUAAGAUCACAUGAGGAUCACCCAUGUAGAAGGGACGAGCUGAU | – | – | 0.0318 | 0.14 |
| AUCAGCUCGGCAGGAUAUACGUCACUGCGUCAGCAGUGUGGUAAGAUCACAUGAGGAUCACCCAUGUAGAAGGGACGAGCUGAU | – | – | 0.0114 | 0.0745 |
| AUCAGCUCGUCAGGAUAUACAUCACUGCGUCAGCAGUGUGGUAAGAUCACAUGAGGAUCACCCAUGUAGAAGGGACGAGCUGAU | – | – | 0.0139 | 0.252 |
| AUCAGCUCGUCAGGAUAUACAUGAUAGAUCGAUUAAUUAAUUAAUUUAACAUGAGGAUCACCCAUGUAGAAGGGACGAGCUGAU | – | – | 0.0685 | 0.0674 |
| AUCAGCUCGUCAGGAUAUACGUCACUGCGUCAGCAGUGUGGGAAGAUCACAUGAGGAUCACCCAUGUAGAAGGGACGAGCUGAU | – | – | 0.635 | 0.0204 |
| AUCAGCUCGUCAGGAUAUACGUCACUGCGUCAGCAGUGUGGUAAAAUCACAUGAGGAUCACCCAUGUAGAAGGGACGAGCUGAU | – | – | 0.00618 | 0.0144 |
| AUCAGCUCGUCAGGAUAUACGUCACUGCGUCAGCAGUGUGGUAAGAUCACAUGAGGAUCACCCAUGUAGAAGGGACGAGCUGGU | – | – | 0.0144 | 0.239 |
| AUCAGCUCGUCAGGAUAUACGUGACUGCGUCAGCAGUGUGGUAAGAUCACAUGAGGAUCACCCAUGUAGAAGGGACGAGCUGAU | – | – | 0.0532 | 0.58 |
| AUCAGCUCGUCAGGAUAUGCGUCACUGCGUCAGCAGUGUGGUAAGAUCACAUGAGGAUCACCCAUGUAGAAGGGACGAGCUGAU | – | – | 0.00959 | 0.0882 |
| AUCAGCUUGACAGGAUAUACAUGUCAGCGAAAGCUGACAAUCUUAAUAACAUGAGGAUCACCCAUGUAGAAGGGUCGAGCUGAU | – | – | 0.0181 | 0.0324 |
| AUCAGGUCGUCAGGAUAUACGUCACUGCGUCAGCAGUGUGGUAAGAUCACAUGAGGAUCACCCAUGUAGAAGGGACGAGCUGAU | – | – | 0.0132 | 0.311 |
| AUCAGUUCGUCAGGAUAUACGUCACUGCGUCAGCAGUGUGGUAAGAUCACAUGAGGAUCACCCAUGUAGAAGGGACGAGCUGAU | – | – | 0.014 | 0.214 |
| AUCAUGUAAGGAUAUCUUAUAUGGAUCGAAAGAUCAAGUUAAGAGAAGGUACAUGAGGAUCACCCAUGUAUAAC | – | – | 0.0212 | 0.0272 |
| AUCAUGUCAGGAUAUCUGAUAUGGAUCUUCGGAUCAAGUUCAGAGAAGGGACAUGAGGAUCACCCAUGUCGAAC | – | – | 0.025 | 0.0424 |
| AUCAUGUCAGGAUAUGUGACAUGGAUCUUCGGAUCAAGAUCACAGAAGGGACAUGAGGAUCACCCAUGUCGAUC | – | – | 0.0988 | 0.0534 |
| AUCCCGCGAGGAUAUACAUGAGGAUCACCCAUGUAGGUUCUGGAUGGGCGAAAUUUGUGUAGAAGGCGCACCAA | – | – | 0.0334 | 0.0261 |
| AUCCGACAUGAGGAUCACCCAUGUCAGGAUAUGGACUGACAUCGAAAGGAUGGCAGAACCAGAAGGGACUGGGC | – | – | 0.0299 | 0.0562 |
| AUCCGGAGGGAGAAGGGCUAGGAGGUCCAGCUUAUGUGUGUUGCAACAUGAGGAUCACCCAUGUAGCAGGAUAUCCCUUGUAUA | – | – | 0.0512 | 0.214 |
| AUCGAGUAAGGAUAUACAUGAGGAUCACCCAUGUCCGUGAGGUAAGUUUGUGUCCGGCGUAGAAGGUACUGCAU | – | – | 0.0521 | 0.121 |
| AUCGGUCCGUAGAAGGGUGACAUGAGGAUCACCCAUGUGCCGUGUGCGUUUAUGCCUCCACGGCCACAGGAUAUACGGAGUUGA | 0.0282 | 0.0191 | – | – |
